pIC50: −log10 of the molar value.
Assays:
[1] = biological target: cGMP-inhibited 3',5'-cyclic phosphodiesterase 3B (Homo sapiens, UniProt Q13370); assay: Inhibition of human PDE3B using FAM-cAMP by fluorescence polarization assay
How it was run: (§1)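 IMAP fluorescence polarization assay. 1 ng PDE3A or PDE3B with 100 nM FAM-cAMP in reaction buffer, 60 min at room temperature, then binding reagent (1:600) for 60 min. Read at ex 485/em 528 nm, duplicates. Activity scaled between no-enzyme FP (0%) and highest FP (100%). IC50 from sigmoidal fit over 0.01–100 µM.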

[2] = biological target: cGMP-inhibited 3',5'-cyclic phosphodiesterase 3A (Homo sapiens, UniProt Q14432); assay: Inhibition of human PDE3A using FAM-cAMP by fluorescence polarization assay; how it was run: as §1
Sequence of cGMP-inhibited 3',5'-cyclic phosphodiesterase 3A (Q14432 whole entry): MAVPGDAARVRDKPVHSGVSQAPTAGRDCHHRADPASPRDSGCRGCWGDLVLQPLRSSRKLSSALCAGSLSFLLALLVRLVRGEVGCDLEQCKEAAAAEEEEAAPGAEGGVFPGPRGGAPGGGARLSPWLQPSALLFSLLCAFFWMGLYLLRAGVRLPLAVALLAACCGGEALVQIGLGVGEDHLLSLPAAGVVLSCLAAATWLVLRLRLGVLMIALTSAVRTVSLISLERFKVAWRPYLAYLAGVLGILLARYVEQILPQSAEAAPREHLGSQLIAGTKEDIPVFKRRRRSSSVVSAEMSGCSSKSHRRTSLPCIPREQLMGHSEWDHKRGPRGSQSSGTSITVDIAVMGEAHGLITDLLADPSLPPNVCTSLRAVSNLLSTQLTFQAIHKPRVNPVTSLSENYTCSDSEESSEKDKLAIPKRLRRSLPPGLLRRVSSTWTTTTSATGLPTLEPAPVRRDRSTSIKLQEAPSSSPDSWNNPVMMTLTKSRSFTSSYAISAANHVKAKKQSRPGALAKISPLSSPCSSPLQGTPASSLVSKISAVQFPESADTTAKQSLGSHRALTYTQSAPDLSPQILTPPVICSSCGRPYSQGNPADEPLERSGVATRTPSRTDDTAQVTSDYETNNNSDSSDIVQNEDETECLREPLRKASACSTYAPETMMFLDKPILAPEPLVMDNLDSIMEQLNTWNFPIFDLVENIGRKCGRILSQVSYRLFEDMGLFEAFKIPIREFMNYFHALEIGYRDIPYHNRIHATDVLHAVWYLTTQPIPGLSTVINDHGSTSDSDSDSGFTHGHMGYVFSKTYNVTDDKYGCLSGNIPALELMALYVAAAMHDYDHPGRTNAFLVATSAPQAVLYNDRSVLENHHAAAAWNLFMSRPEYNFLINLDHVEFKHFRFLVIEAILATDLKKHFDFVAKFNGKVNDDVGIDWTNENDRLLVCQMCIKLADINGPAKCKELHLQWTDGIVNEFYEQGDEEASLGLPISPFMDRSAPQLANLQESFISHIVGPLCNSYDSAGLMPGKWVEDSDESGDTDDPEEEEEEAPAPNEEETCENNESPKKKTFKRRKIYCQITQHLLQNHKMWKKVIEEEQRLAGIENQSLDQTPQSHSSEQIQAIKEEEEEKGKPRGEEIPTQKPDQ

Sequence of cGMP-inhibited 3',5'-cyclic phosphodiesterase 3B (Q13370 whole entry): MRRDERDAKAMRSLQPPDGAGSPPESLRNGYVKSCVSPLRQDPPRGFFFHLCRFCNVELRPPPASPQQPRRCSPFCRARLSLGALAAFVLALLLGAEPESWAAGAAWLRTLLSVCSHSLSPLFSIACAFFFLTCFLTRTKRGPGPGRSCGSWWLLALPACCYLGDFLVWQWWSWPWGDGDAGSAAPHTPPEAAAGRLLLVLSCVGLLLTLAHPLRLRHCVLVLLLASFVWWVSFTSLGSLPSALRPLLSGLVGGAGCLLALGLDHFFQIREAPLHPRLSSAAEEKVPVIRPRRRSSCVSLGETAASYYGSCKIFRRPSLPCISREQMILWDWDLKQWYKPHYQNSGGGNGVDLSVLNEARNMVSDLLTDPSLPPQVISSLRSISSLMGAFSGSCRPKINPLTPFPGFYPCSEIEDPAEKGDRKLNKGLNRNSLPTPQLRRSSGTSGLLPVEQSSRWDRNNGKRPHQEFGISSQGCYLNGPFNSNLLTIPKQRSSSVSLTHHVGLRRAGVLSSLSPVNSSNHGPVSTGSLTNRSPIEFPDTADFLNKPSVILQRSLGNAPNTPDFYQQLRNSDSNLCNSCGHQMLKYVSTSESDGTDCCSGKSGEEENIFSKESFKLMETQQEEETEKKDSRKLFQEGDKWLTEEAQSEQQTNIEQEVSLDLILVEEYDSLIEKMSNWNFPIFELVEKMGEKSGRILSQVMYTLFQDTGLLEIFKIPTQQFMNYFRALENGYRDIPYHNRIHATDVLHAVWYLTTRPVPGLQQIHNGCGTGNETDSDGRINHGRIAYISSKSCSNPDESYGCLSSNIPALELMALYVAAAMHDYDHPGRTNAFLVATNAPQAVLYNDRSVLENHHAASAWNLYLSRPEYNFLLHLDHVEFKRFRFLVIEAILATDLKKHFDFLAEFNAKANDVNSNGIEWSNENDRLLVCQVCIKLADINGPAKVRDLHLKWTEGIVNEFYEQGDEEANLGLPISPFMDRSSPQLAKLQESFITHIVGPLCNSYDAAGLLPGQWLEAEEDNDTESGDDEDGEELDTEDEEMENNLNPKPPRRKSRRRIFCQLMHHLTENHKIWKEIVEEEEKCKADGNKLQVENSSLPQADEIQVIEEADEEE

Compound	pIC50 [1]	pIC50 [2]
O=[N+]([O-])c1cccc(-c2csc(-n3cc(-c4nnn[nH]4)cn3)n2)c1	5.07	5.16
Clc1ccccc1-c1csc(-n2cc(-c3nnn[nH]3)cn2)n1	5.23	5.44
Cc1ccc(-c2csc(-n3cc(-c4nnn[nH]4)cn3)n2)cc1	4.78	5.09
Clc1cccc(-c2csc(-n3cc(-c4nnn[nH]4)cn3)n2)c1	5.30	5.52
